Reference: ChEMBL document CHEMBL1132547, “Molecular recognition of modified adenine nucleotides by the P2Y(1)-receptor. 1. A synthetic, biochemical, and NMR approach” (J Med Chem, 1999)

Columns and labels:
P2Y purinoceptor 1 = P2Y purinoceptor 1 (Meleagris gallopavo, UniProt P49652); assay: Compounds was tested for its ability to stimulate phospholipase C activity at the P2Y purinoceptor 1 in turkey erythrocyte membranes.; type: cell membranes
Outline: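 Turkey erythrocytes labeled 18–24 h at 37 °C with 2-[3H]myo-inositol in inositol-free DMEM; membranes from hypotonic lysis; PLC assay at pH 7.0 with […] and varying nucleotide concentrations, 5 min at 30 °C; total [3H]inositol phosphates by ion-exchange chromatography; EC50 from four-parameter logistic fit, ≥3 experiments on different membrane preparations, duplicate assays.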

Rattus norvegicus [1] = organism: Rattus norvegicus; assay: Amplitude of the [Ca++]i Transient evoked by 10 uM ATP, AMP and the compound in NG108-15 Neuroblastoma x Glioma Hybrid cells; type: functional
Outline: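 NG108-15 cells (passage 24–40) grown on glass coverslips 3–7 days (20–80% confluency), loaded 30 min at 37 °C with 2 μM fura-2/AM in HEPES-buffered saline pH 7.4, superfused at 37 °C; 30-s agonist application at 10 μM; single-cell imaging, alternate 340/380 nm excitation, emission >510 nm; amplitude as Δ F340/F380 ratio, mean ± SEM over n single cells.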

Rattus norvegicus [2] = organism: Rattus norvegicus; assay: Amplitude of the [Ca++]i Transient evoked by 10 uM ATP, AMP and the compound in rat Astrocytes, expressed as (F340 nm/F380 nm); type: functional
Outline: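 Primary astrocyte-enriched cultures from newborn Wistar rat whole brain, used on days 6–11 in culture; fura-2/AM (2 μM, 30 min, 37 °C, HEPES-buffered saline pH 7.4) loading; superfusion at 37 °C, 30-s stimulation at 10 μM; single-cell 340/380 nm ratio imaging; maximal Δ F340/F380, mean ± SEM, n = single cells.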

Sequence of P2Y purinoceptor 1 (P49652 whole entry): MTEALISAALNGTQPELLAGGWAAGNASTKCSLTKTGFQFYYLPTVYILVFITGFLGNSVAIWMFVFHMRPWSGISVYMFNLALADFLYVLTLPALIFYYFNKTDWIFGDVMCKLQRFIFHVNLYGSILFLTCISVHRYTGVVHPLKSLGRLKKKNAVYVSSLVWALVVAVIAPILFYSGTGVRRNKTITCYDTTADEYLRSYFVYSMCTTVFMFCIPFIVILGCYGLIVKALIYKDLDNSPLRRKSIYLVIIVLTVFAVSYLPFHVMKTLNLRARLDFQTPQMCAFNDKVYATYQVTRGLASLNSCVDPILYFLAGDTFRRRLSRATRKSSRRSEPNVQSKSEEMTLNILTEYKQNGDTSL

## CCCCNc1nc2c(N)ncnc2n1[C@@H]1O[C@H](COP(=O)(O)OP(=O)(O)OP(=O)(O)O)[C@@H](O)[C@H]1O
P2Y purinoceptor 1
  EC50: 51000 nM

## CCCCSc1nc2c(N)ncnc2n1[C@@H]1O[C@H](COP(=O)(O)OP(=O)(O)OP(=O)(O)O)[C@@H](O)[C@H]1O
P2Y purinoceptor 1
  EC50: 10000 nM

## CCCCOc1nc(N)c2ncn([C@@H]3O[C@H](COP(=O)([O-])OP(=O)([O-])OP(=O)([O-])[O-])[C@@H](O)[C@H]3O)c2n1.[Na+].[Na+].[Na+].[Na+]
Rattus norvegicus [1]
  Activity: 0.06
Rattus norvegicus [2]
  Activity: 0.63
P2Y purinoceptor 1
  EC50: 88 nM

## CCCCOc1nc2c(N)ncnc2n1[C@@H]1O[C@H](COP(=O)(O)OP(=O)(O)OP(=O)(O)O)[C@@H](O)[C@H]1O
P2Y purinoceptor 1
  EC50: 5710 nM

## CCCCSc1nc(N)c2ncn([C@@H]3O[C@H](COP(=O)([O-])OP(=O)([O-])OP(=O)([O-])[O-])[C@@H](O)[C@H]3O)c2n1.[Na+].[Na+].[Na+].[Na+]
Rattus norvegicus [1]
  Activity: 0.23
Rattus norvegicus [2]
  Activity: 0.9
P2Y purinoceptor 1
  EC50: 18 nM

## CCCCNc1nc(N)c2ncn([C@@H]3O[C@H](COP(=O)([O-])OP(=O)([O-])OP(=O)([O-])[O-])[C@@H](O)[C@H]3O)c2n1.[Na+].[Na+].[Na+].[Na+]
Rattus norvegicus [1]
  Activity: 0.05
Rattus norvegicus [2]
  Activity: 0.89
P2Y purinoceptor 1
  EC50: 39 nM

## CCCCSc1nc(N)c2ncn(C3O[C@H](COP(=O)([O-])[O-])[C@@H](O)[C@H]3O)c2n1.[Na+].[Na+] (stereo partly drawn)
Rattus norvegicus [2]
  Activity: 0.28
